# ChEMBL document CHEMBL1147489, “Pi-delocalized beta-carbolinium cations as potential antimalarials” (Bioorg Med Chem Lett, 2004)
# What was measured:
# Plasmodium falciparum = assay: In vitro antimalarial activity against Plasmodium falciparum FCR3; format: functional, organism-based
# In short: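 Drug-sensitive P. falciparum FCR-3 strain tested in vitro; antimalarial potency given as EC50 (M).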
# FM3A [1] = assay: Relative activity against FM3A cells and Plasmodium falciparum FCR3; format: functional
# In short: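 Selective toxicity calculated as EC50 in FM3A cells divided by EC50 against P. falciparum FCR-3.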
# FM3A [2] = assay: In vitro cytotoxic activity tested in mouse mammary tumor FM3A cells; format: functional, cell-based
# In short: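 Growth-inhibition assay in mouse mammary tumour FM3A cells, used as a model of the host. The value reported is the EC50 for cell growth.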
# FM3A [3] = assay: In vitro growth inhibitory activity tested in mouse mammary tumor FM3A cells at 3.0E-5 M concentration
SMILES,EC50 (Plasmodium falciparum) [µM],Selective toxicity (FM3A [1]),EC50 (FM3A [2]) [µM],Percent growth (FM3A [3]) [%]
COc1ccc2c3cc[n+](CCO)c(C)c3n(C)c2c1.[Br-],1.1,>65,,
C=Cc1ncc(OC)c2c1[nH]c1ccccc12,5,0.76,3.8,
COc1ccc2c3cc[n+](C)c(C)c3n(C)c2c1.Cc1ccc(S(=O)(=O)[O-])cc1,0.46,48,22,
COc1ccc2c3ccnc(C)c3n(C)c2c1,31,1,32,
Cc1c2nc3ccccc3c-2ccn1C,4.8,6,29,
C=Cc1c2[nH]c3ccccc3c2c(OC)c[n+]1C.Cc1ccc(S(=O)(=O)[O-])cc1,1.1,7.6,8.4,
C=C[C@H]1CN2CC[C@H]1C[C@H]2[C@H](O)c1ccnc2ccc(OC)cc12 [QUININE],,910,,
C=Cc1c2[nH]c3ccccc3c2c(OC)c[n+]1CC.Cc1ccc(S(=O)(=O)[O-])cc1,0.13,77,10,
COc1cnc(C)c2[nH]c3ccccc3c12,22,0.82,18,
COc1ccc2c(c1)[nH]c1c(C)nccc12 [HARMINE],22,0.82,18,
C[n+]1ccc2c([nH]c3ccccc32)c1-c1ccccc1.Cc1ccc(S(=O)(=O)[O-])cc1,13,>1.8,,
COc1c[n+](C)c(C)c2[nH]c3ccccc3c12.[I-],0.37,81,30,
CCOC(=O)c1c2[nH]c3ccccc3c2c(OC)c[n+]1C.Cc1ccc(S(=O)(=O)[O-])cc1,19,1.2,22,
Cc1c2[nH]c3ccccc3c2cc[n+]1C.Cc1ccc(S(=O)(=O)[O-])cc1,2,18,35,
COc1ccc2c(c1)[nH]c1c(C)[n+](C)ccc12.Cc1ccc(S(=O)(=O)[O-])cc1,1.1,17,19,
CC1=NCCc2c1[nH]c1ccccc21,18,2.1,45,
CC1=[N+](C)CCc2c1[nH]c1ccccc21.Cc1ccc(S(=O)(=O)[O-])cc1,16,>24,,
CCc1c2[nH]c3ccccc3c2c(OC)c[n+]1C.[I-],0.95,>32,,63
